From ChEMBL document CHEMBL4152298, “Total synthesis of acylphloroglucinols and their antibacterial activities against clinical isolates of multi-drug resistant (MDR) and methicillin-resistant strains of Staphylococcus aureus” (2018)
In brackets after ≈: the same amount, converted by molar mass.

Key:
Format in all cases: functional
[1] = tested on: Staphylococcus aureus; assay: Antibacterial activity against methicillin-resistant Staphylococcus aureus EMRSA15 by MTT dye based assay
In short: (§1)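 Strains grown on nutrient agar for 24 h at 37 °C before testing. Compounds dissolved in DMSO, diluted in MHB to 512 mg/L stock. Two-fold serial broth microdilution in MHB, final 128 to 0.25 mg/L in the initial evaluation. Final DMSO 1.56% to 0.0031% v/v. Inoculum 5×10^5 cfu/mL, 37 °C incubation, duplicates. MTT added for 20 min. MIC is the lowest concentration with no colour change.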

[2] = tested on: Staphylococcus aureus; assay: Antibacterial activity against methicillin-resistant Staphylococcus aureus isolate XU212 harboring TetK tetracycline efflux pump by MTT dye based assay; in short: as §1
[3] = tested on: Staphylococcus aureus; assay: Antibacterial activity against methicillin-resistant Staphylococcus aureus EMRSA16 by MTT dye based assay; in short: as §1
[4] = tested on: Staphylococcus aureus; assay: Antibacterial activity against Staphylococcus aureus ATCC 25923 by MTT dye based assay; in short: as §1
[5] = tested on: Staphylococcus aureus; assay: Antibacterial activity against Staphylococcus aureus RN4220 harboring MsrA macrolide efflux protein by MTT dye based assay; in short: as §1
[6] = tested on: Staphylococcus aureus; assay: Antibacterial activity against Staphylococcus aureus SA1199B over-expressing NorA by MTT dye based assay; in short: as §1

SMILES | MIC [1] | MIC [2] | MIC [3] | MIC [4] | MIC [5] | MIC [6]
CC(=O)c1c(O)cc(O)cc1OC/C=C(\C)CCC=C(C)C | 16 µg/mL (≈ 52.6 µM) | 8 µg/mL (≈ 26.3 µM) | 4 µg/mL (≈ 13.1 µM) | 16 µg/mL (≈ 52.6 µM) | 8 µg/mL (≈ 26.3 µM) | 8 µg/mL (≈ 26.3 µM)
CC[C@H](C)C(=O)c1c(O)cc(O)cc1OCc1ccccc1 | 8 µg/mL (≈ 26.6 µM) | 4 µg/mL (≈ 13.3 µM) | 4 µg/mL (≈ 13.3 µM) | 4 µg/mL (≈ 13.3 µM) | 4 to 8 µg/mL (≈ 13.3 to 26.6 µM) | 8 µg/mL (≈ 26.6 µM)
CC(C)=CCC/C(C)=C/COc1cc(O)cc(O)c1C(=O)c1ccccc1 | 1 µg/mL (≈ 2.73 µM) | 1 µg/mL (≈ 2.73 µM) | 0.5 µg/mL (≈ 1.36 µM) | 1 µg/mL (≈ 2.73 µM) | 1 µg/mL (≈ 2.73 µM) | 1 µg/mL (≈ 2.73 µM)
CC[C@H](C)C(=O)c1c(O)cc(O)cc1OC/C=C(\C)CC/C=C(\C)CCC=C(C)C | > 512 µg/mL | > 512 µg/mL | > 512 µg/mL | > 512 µg/mL | > 512 µg/mL | > 512 µg/mL
CCCCCCCCCCCCOc1cc(O)cc(O)c1C(=O)[C@@H](C)CC | 16 µg/mL (≈ 42.3 µM) | 64 µg/mL (≈ 169 µM) | 16 µg/mL (≈ 42.3 µM) | 128 µg/mL (≈ 338 µM) | 8 µg/mL (≈ 21.1 µM) | 16 µg/mL (≈ 42.3 µM)
CCCCC(=O)c1c(O)cc(O)cc1OC/C=C(\C)CCC=C(C)C | 1 µg/mL (≈ 2.89 µM) | 0.5 µg/mL (≈ 1.44 µM) | 0.5 µg/mL (≈ 1.44 µM) | 0.5 µg/mL (≈ 1.44 µM) | 0.5 µg/mL (≈ 1.44 µM) | 1 µg/mL (≈ 2.89 µM)
CC[C@H](C)C(=O)c1c(O)cc(O)cc1OCCC(C)C | 2 to 4 µg/mL (≈ 7.13 to 14.3 µM) | 4 µg/mL (≈ 14.3 µM) | 2 to 4 µg/mL (≈ 7.13 to 14.3 µM) | 2 µg/mL (≈ 7.13 µM) | 2 µg/mL (≈ 7.13 µM) | 2 µg/mL (≈ 7.13 µM)
CCCCCCCCOc1cc(O)cc(O)c1C(=O)[C@@H](C)CC | 0.5 µg/mL (≈ 1.55 µM) | 0.5 µg/mL (≈ 1.55 µM) | 0.25 µg/mL (≈ 0.775 µM) | 0.25 to 0.5 µg/mL (≈ 0.775 to 1.55 µM) | 0.5 µg/mL (≈ 1.55 µM) | 0.25 to 0.5 µg/mL (≈ 0.775 to 1.55 µM)
CCCCCCCCCCCCCCCCCC(=O)c1c(O)cc(O)cc1OC/C=C(\C)CCC=C(C)C | > 512 µg/mL | > 512 µg/mL | > 512 µg/mL | > 512 µg/mL | > 512 µg/mL | > 512 µg/mL
CCC(=O)c1c(O)cc(O)cc1OC/C=C(\C)CCC=C(C)C | 2 µg/mL (≈ 6.28 µM) | 1 µg/mL (≈ 3.14 µM) | 1 µg/mL (≈ 3.14 µM) | 2 µg/mL (≈ 6.28 µM) | 1 µg/mL (≈ 3.14 µM) | 2 µg/mL (≈ 6.28 µM)
CC[C@H](C)C(=O)c1c(O)cc(O)cc1OCC=C(C)C | 16 µg/mL (≈ 57.5 µM) | 4 to 8 µg/mL (≈ 14.4 to 28.7 µM) | 4 µg/mL (≈ 14.4 µM) | 8 µg/mL (≈ 28.7 µM) | 8 µg/mL (≈ 28.7 µM) | 16 µg/mL (≈ 57.5 µM)
CCCCCCCCCCCCCCCCCCOc1cc(O)cc(O)c1C(=O)[C@@H](C)CC | > 512 µg/mL | > 512 µg/mL | > 512 µg/mL | > 512 µg/mL | > 512 µg/mL | > 512 µg/mL
CCCCCCCCCC(=O)c1c(O)cc(O)cc1OC/C=C(\C)CCC=C(C)C | 512 µg/mL (≈ 1230 µM) | 64 µg/mL (≈ 154 µM) | 64 µg/mL (≈ 154 µM) | 512 µg/mL (≈ 1230 µM) | 256 µg/mL (≈ 614 µM) | 512 µg/mL (≈ 1230 µM)
CC[C@H](C)C(=O)c1c(O)cc(O)cc1OCCC(C)CCCC(C)C (some centres not stated) | 0.5 to 1 µg/mL (≈ 1.43 to 2.85 µM) | 1 µg/mL (≈ 2.85 µM) | 0.25 µg/mL (≈ 0.713 µM) | 1 µg/mL (≈ 2.85 µM) | 0.5 µg/mL (≈ 1.43 µM) | 0.5 to 1 µg/mL (≈ 1.43 to 2.85 µM)
CCCCCCCCCCOc1cc(O)cc(O)c1C(=O)[C@@H](C)CC | 0.5 to 1 µg/mL (≈ 1.43 to 2.85 µM) | 2 to 4 µg/mL (≈ 5.71 to 11.4 µM) | 0.25 µg/mL (≈ 0.713 µM) | 1 to 2 µg/mL (≈ 2.85 to 5.71 µM) | 1 µg/mL (≈ 2.85 µM) | 2 µg/mL (≈ 5.71 µM)
CCCC(=O)c1c(O)cc(O)cc1OC/C=C(\C)CCC=C(C)C | 2 µg/mL (≈ 6.02 µM) | 2 µg/mL (≈ 6.02 µM) | 1 µg/mL (≈ 3.01 µM) | 2 µg/mL (≈ 6.02 µM) | 2 µg/mL (≈ 6.02 µM) | 2 µg/mL (≈ 6.02 µM)
CCn1cc(C(=O)O)c(=O)c2cc(F)c(N3CCNCC3)cc21 [NORFLOXACIN] | 0.5 µg/mL (≈ 1.57 µM) | 8 µg/mL (≈ 25.1 µM) | 256 µg/mL (≈ 802 µM) | 0.5 µg/mL (≈ 1.57 µM) | 0.5 µg/mL (≈ 1.57 µM) | 32 µg/mL (≈ 100 µM)
CC[C@H](C)C(=O)c1c(O)cc(O)cc1OC/C=C(\C)CCC=C(C)C [OLYMPICIN A] | 1 µg/mL (≈ 2.89 µM) | 0.5 µg/mL (≈ 1.44 µM) | 0.5 µg/mL (≈ 1.44 µM) | 1 µg/mL (≈ 2.89 µM) | 1 µg/mL (≈ 2.89 µM) | 1 µg/mL (≈ 2.89 µM)
CN[C@H](CC(C)C)C(=O)N[C@H]1C(=O)N[C@@H](CC(N)=O)C(=O)N[C@H]2C(=O)N[C@H]3C(=O)N[C@H](C(=O)N[C@H](C(=O)O)c4cc(O)cc(O)c4-c4cc3ccc4O)[C@H](O)c3ccc(c(Cl)c3)Oc3cc2cc(c3O[C@@H]2O[C@H](CO)[C@@H](O)[C@H](O)[C@H]2O[C@H]2C[C@](C)(N)[C@H](O)[C@H](C)O2)Oc2ccc(cc2Cl)[C@H]1O [VANCOMYCIN] | 0.25 µg/mL (≈ 0.173 µM) |  | 0.25 µg/mL (≈ 0.173 µM) | 0.25 µg/mL (≈ 0.173 µM) |  | 0.25 µg/mL (≈ 0.173 µM)
